From PMC5495021 (Leukemia & lymphoma, 2015)
Entries after “also recorded” stand apart in the source; their conditions may differ. Like-named read-outs stand apart in the source and are kept apart here.

How the values were obtained:
[1] = Plasma pharmacokinetics of SAR103168 in phase I patients; assay type: in vivo, human
[2] = tested on: refractory/relapsed acute leukemias or high-risk myelodysplastic syndromes; test: Anti-leukemic efficacy; assay type: in vivo, human
Summary of the method: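 Adults with refractory/relapsed acute leukemia, accelerated/blast-phase CML, or high-risk MDS received IV infusion daily for 5 days per course, starting at 1.2 mg/m2/day with dose escalation. Response was graded by IWG criteria (acute leukemia/MDS) or European LeukemiaNet definitions (CML). Marrow aspirate/biopsy at baseline, course 2 Day 11–14, every 2 courses, and end of study. Descriptive statistics.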

Protein binding = assay type: in vitro ADME, human; settings: no saturation over a clinically relevant concentration range
CYP2D6 = CYP2D6 (Homo sapiens, UniProt P10635); test: Contribution of CYP enzymes to metabolism; assay type: in vitro ADME
Sequence of CYP2D6 (P10635 whole entry): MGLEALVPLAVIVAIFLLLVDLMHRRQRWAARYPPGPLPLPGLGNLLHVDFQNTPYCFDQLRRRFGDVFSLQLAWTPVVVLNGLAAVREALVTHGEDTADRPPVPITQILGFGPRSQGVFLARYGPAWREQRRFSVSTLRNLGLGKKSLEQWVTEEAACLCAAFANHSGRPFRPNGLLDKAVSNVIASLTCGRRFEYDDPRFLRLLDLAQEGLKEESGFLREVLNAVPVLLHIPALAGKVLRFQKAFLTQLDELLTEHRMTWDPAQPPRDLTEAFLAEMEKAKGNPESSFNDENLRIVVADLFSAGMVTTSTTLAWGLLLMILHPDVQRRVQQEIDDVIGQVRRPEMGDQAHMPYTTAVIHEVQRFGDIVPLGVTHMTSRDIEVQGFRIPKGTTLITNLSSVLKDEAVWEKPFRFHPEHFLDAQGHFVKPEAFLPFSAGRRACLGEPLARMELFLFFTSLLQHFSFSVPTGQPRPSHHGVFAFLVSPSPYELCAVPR

[3] = human, in vivo
xenograft models = settings: cited from earlier work
[4] = cited from earlier work
Src kinase family = settings: preclinical; cited from earlier work
BCR-Abl kinase = settings: preclinical; cited from earlier work
[5] = tested on: vascular endothelial growth factor receptor type 1 (VEGFR1); settings: preclinical; cited from earlier work
[6] = tested on: vascular endothelial growth factor receptor type 2 (VEGFR2); settings: preclinical; cited from earlier work
Tie2 = settings: preclinical; cited from earlier work
[7] = tested on: platelet-derived growth factor receptor (PDGFR); settings: preclinical; cited from earlier work
[8] = tested on: fibroblast growth factor receptor (FGFR); settings: preclinical; cited from earlier work
[9] = tested on: epidermal growth factor receptor (EGFR); settings: preclinical; cited from earlier work
[10] = tested on: acute and chronic myeloid leukemic cells; settings: inhibition of proliferation and induction of apoptosis; cited from earlier work
[11] = tested on: leukemic progenitor cells from 29 patients with AML; settings: including poor-prognosis chromosome abnormalities; cited from earlier work
human AML leukemic cells = settings: animals implanted with human AML leukemic cells; cited from earlier work
[12] = preclinical toxicology studies; cited from earlier work
[13] = Safety / adverse events and DLT in phase I dose escalation study
[14] = mice at active doses (16.7 mg/kg IV or 2 × 40 mg/kg PO)

For CC(C)(C)NC(=O)Nc1nc2nc(Nc3ccc4nsnc4c3)ncc2cc1-c1c(Cl)cccc1Cl [SAR103168, 1-[2-(2,1,3-benzothiadiazol-5-ylamino)-6-(2,6-dicholophenyl)-pyridol[2,3-d]pyrimidin-7-yl]-3′-tert-butylurea], the “time by which mean plasma concentrations were below the limit of detection” value ([1]; all dose groups) was no more than 24 h, the tlast ([1]; generally, over the dose range 1.2 to 14.4 mg/m2) was no more than 7 h and the “accumulation in exposures (Cmax or AUClast) upon multiple daily dosings” value ([1]; human, in vivo) was “limited accumulation”. The “patient exposure (AUC)” value ([1]; human, in vivo, 14.4 mg/m2) was ~ 1000 ng/h/mL, the “patient exposure (Cmax)” value ([1]; human, in vivo, 14.4 mg/m2) was ~ 500 ng/mL and the “transient decrease in peripheral blasts” value ([2]; efficacy population) was “One patient”. For the same compound, the clinical benefit ([2]; within the tested dose range) was “did not demonstrate a clear clinical benefit”, the Human protein binding (Protein binding) was greater than 99.3% and the “contribution of CYP2D6 to the compound's metabolism” value (CYP2D6) was ~ 20%. The “maximum tolerated dose (MTD)” value [3] was “prior to reaching the MTD”, the “active dose in various tumor models” value (xenograft models; IV, in mice) was 16.7 mg/kg and the “putative, partially active dose level” value (xenograft models; based on the preclinical data, human-equivalent of 10 mg/kg in mouse) was ~ 30 mg/m^2. The “putative, partially active dose level” value (xenograft models; in mouse, preclinical data) was 10 mg/kg, the “AUCs achieved in animal models” value [4, 14] was no less than 16000 ng/h/mL and the “Cmax achieved in animal models” value [4, 14] was no less than 3600 ng/mL. The “exposures (AUCs) which demonstrated in vivo activity in xenograft models” value ([4]; xenograft models) was 16000 ng/h/mL, the “activity against the Src kinase family” value (Src kinase family) was “Nanomolar activity” and the “activity against the BCR-Abl kinase” value (BCR-Abl kinase) was “Nanomolar activity”. For the same compound, the “activity against VEGFR1” value [5] was “Nanomolar activity”, the “activity against VEGFR2” value [6] was “Nanomolar activity” and the “activity against Tie2” value (Tie2) was “Nanomolar activity”. The “activity against PDGFR” value [7] was “Nanomolar activity”, the “activity against FGFR” value [8] was “Nanomolar activity” and the “activity against EGFR” value [9] was “Nanomolar activity”. For the same compound, the “IC50 of anti-leukemic effects” value [10] was “nanomolar”, the “AML patient samples sensitive to the agent” value [11] was “over 85%” and the “effect of administration on tumors” value (human AML leukemic cells) was “tumor regression”. The toxicity profile [12] was “favorable toxicity profile”, the “discontinuation of study treatment due to adverse events” value ([13]; 29 treated patients) was 10.3% and the “SAE Preferred Term” value ([13]; planned dose level 1.2 mg/m^2, Relationship to Study Drug: No) was “Multi-organ failure; also recorded: Bacteremia; also recorded: Pneumonia fungal; also recorded: Febrile neutropenia”. For the same compound, the “SAE Preferred Term” value ([13]; planned dose level 1.2 mg/m^2, Relationship to Study Drug: Yes) was “Echocardiogram abnormal”, the “SAE Preferred Term” value ([13]; planned dose level 1.7 mg/m^2, Relationship to Study Drug: No) was “Deep vein thrombosis; also recorded: Febrile neutropenia; also recorded: Staphylococcal sepsis; also recorded: Disease progression; also recorded: Pulmonary embolism” and the “SAE Preferred Term” value ([13]; planned dose level 2.4 mg/m^2, Relationship to Study Drug: No) was “Perirectal abscess; also recorded: Febrile neutropenia; also recorded: Anemia; also recorded: Disease progression; also recorded: Septic shock”. The “SAE Preferred Term” value ([13]; planned dose level 4.8 mg/m^2, Relationship to Study Drug: No) was “Bone pain; also recorded: Febrile neutropenia; also recorded: Disease progression”, the “SAE Preferred Term” value ([13]; planned dose level 9.6 mg/m^2, Relationship to Study Drug: No) was “Pneumonia; also recorded: Bacteremia; also recorded: Asthenia” and the “SAE Preferred Term” value ([13]; planned dose level 14.4 mg/m^2, Relationship to Study Drug: No) was “Disease progression; also recorded: Sinusitis fungal; also recorded: Sepsis”.
